Experimental data of several laboratories.
RET: Proto-oncogene tyrosine-protein kinase receptor Ret (RET, Homo sapiens, UniProt P07949)
RET V804M: Proto-oncogene tyrosine-protein kinase receptor Ret (RET, Homo sapiens, UniProt P07949, V804M)
RET V804L: Proto-oncogene tyrosine-protein kinase receptor Ret (RET, Homo sapiens, UniProt P07949, V804L)

| Structure (SMILES) | target | test | setting | endpoint | value |
| --- | --- | --- | --- | --- | --- |
| COc1cc(NC(=O)Nc2cc(C)c3nc(NC(=O)c4ccccc4)sc3c2)cc(OC)c1 | RET | enzyme activity, inhibitor, radiometric | 0.1 µM | remaining activity | 123% |
| CO[C@]1(C(=O)N[C@@H](C)c2ccc(-n3cc(F)cn3)nc2)CC[C@H](c2nc(C)cc(Nc3cc(C)[nH]n3)n2)CC1 | Proto-oncogene tyrosine-protein kinase receptor Ret (RET, Homo sapiens, UniProt P07949, L760A) | thermal stability, DSF | 10 µM | ΔTm | 11.9 °C |
| COc1ccc(-c2cn3cc(C(=O)N4CC(O)C4)nc3c(=O)n2C)c(F)c1 | RET | enzyme activity, inhibitor, radiometric | 0.1 µM | remaining activity | 117% |
| CC(C)(O)c1cncc(-c2nc3ccc(F)cc3n2C2CC2)c1 | RET V804M | cell-free assay, competition with immobilised ligand | 1 µM | remaining binding | 100% |
| COc1cc(NC(=O)Nc2cc(OC)c3nc(NC(=O)c4ccccc4)sc3c2)cc(OC)c1 | RET | enzyme activity, inhibitor, radiometric | 0.1 µM | remaining activity | 112% |
| Nc1ncnc2occ(-c3ccc(NC(=O)Nc4cc(C(F)(F)F)ccc4F)cc3)c12 | RET | cell-free assay | 20 µM | remaining signal | 0% |
| CNC(=O)Nc1ccc2c(c1)[C@@]1(CC2)OC(=O)N(CC(=O)N(Cc2ccc(F)cc2)[C@@H](C)C(F)(F)F)C1=O | RET V804L | cell-free assay, competition with immobilised ligand | 1 µM | remaining binding | 94% |
| COc1ccc(CN2C3CC2CN(c2ccc(-c4cc(OCC(C)(C)O)cn5ncc(C#N)c45)cn2)C3)cn1 | RET V804M | thermal stability, DSF | 10 µM | ΔTm | 6.4 °C |
| C[C@H](c1ccnc(Nc2nc3ccc(-c4cc(N(C)C)ncn4)cc3[nH]2)c1)N1CCN(C(=O)CC(F)(F)F)CC1 | RET V804L | cell-free assay, competition with immobilised ligand | 0.1 µM | remaining binding | 83% |
| CCCOc1ccc(OC)c(F)c1C(=O)c1ccc(C(=O)N[C@@H]2CNC[C@H]2NC(=O)c2ccc3[nH]ncc3c2)cc1 | RET | enzyme activity, inhibitor | 10 µM | remaining activity | 1% |
